These results are taken from ChEMBL document CHEMBL4406881, “Design, synthesis and biological evaluation of benzoylacrylic acid shikonin ester derivatives as irreversible dual inhibitors of tubulin and EGFR” (Bioorg Med Chem, 2019).

The source made the active and inactive calls. The rule behind the calls is not given here.

For one assay, the system named is MCF7. In words: Antiproliferative activity against human MCF7 cells assessed as reduction in cell viability after 24 hrs by MTT assay. The settings on record: MCF7, 24 h. The format is functional, cell-based. The method in brief:
(§1)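 MTT colorimetric assay. Cells in log phase in medium with 10% FBS were seeded at 10⁴ cells/well and left overnight at 37 °C, 5% CO₂ to reattach. Compounds were added at 0.1, 1, 10 and 100 μM in 10% FBS for 24 h. IC50 reported as mean ± SD of three independent experiments.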
A general note: Tetrazolium dyes change colour on reduction, which living cells bring about.

The test system of a further assay is NCI-H460. The assay can be described thus: Antiproliferative activity against human H460 cells assessed as reduction in cell viability after 24 hrs by MTT assay. The format is functional, cell-based. To be noted: NCI-H460, 24 h. The method in brief: as §1
The target in assay [1] is Epidermal growth factor receptor (Homo sapiens, UniProt P00533). In words: Inhibition of C-terminal His-tagged N-terminal GST-tagged human EGFR (668 to 1210 residues) expressed in baculovirus infected Sf9 cells after 30 mins in presence of gamma-[32p-ATP] binding assay.
Sequence of Epidermal growth factor receptor (P00533 whole entry, the tested form may be a part): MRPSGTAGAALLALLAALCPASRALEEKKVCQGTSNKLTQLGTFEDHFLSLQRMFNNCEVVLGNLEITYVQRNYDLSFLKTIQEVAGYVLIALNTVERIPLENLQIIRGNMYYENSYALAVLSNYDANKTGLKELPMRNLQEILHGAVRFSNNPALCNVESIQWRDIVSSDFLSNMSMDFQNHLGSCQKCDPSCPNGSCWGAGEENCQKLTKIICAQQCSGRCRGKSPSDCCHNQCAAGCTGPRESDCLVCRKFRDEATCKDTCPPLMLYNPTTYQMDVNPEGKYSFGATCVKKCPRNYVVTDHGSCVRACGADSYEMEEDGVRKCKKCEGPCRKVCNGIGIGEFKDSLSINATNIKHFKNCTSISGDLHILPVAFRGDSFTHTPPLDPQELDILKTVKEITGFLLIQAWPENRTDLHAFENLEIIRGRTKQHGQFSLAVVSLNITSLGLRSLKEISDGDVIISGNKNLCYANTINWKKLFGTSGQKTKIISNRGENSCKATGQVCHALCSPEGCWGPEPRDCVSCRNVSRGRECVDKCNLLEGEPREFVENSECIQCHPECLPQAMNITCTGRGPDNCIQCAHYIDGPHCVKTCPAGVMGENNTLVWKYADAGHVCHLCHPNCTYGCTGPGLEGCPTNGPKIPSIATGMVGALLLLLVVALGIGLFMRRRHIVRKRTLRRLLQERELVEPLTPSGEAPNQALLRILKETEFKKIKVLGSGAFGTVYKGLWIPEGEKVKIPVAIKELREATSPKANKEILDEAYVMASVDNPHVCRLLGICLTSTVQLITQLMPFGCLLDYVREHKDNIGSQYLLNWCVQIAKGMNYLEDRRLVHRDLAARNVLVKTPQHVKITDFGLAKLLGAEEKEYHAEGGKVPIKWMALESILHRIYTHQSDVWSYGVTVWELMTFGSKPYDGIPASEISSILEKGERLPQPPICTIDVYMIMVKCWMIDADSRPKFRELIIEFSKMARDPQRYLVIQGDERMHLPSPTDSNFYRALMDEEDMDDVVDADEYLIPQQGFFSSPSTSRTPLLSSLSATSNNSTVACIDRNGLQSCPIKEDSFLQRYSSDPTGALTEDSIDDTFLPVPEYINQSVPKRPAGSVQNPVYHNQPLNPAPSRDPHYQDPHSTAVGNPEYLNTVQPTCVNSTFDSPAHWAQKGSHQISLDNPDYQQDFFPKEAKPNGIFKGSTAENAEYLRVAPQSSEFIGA
Assay [2] concerns A549. The assay can be described thus: Induction of apoptosis in human A549 cells assessed as late apoptotic cells at 2 uM after 24 hrs by Annexin-V/PI staining based flow cytometry analysis (reference value: 5.69%). The format is functional. (In general: In flow cytometry, cells or beads pass a laser one at a time.)
The test system of assay [3] is A549. In words: Induction of apoptosis in human A549 cells assessed as viable cells at 4 uM after 24 hrs by Annexin-V/PI staining based flow cytometry analysis (reference value: 91.4%). In kind it is functional. To be noted: A549, 24 h, read-out: Activity. The method in brief: (§2)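 A549 cells seeded overnight at 37 °C, 5% CO2, then exposed to 0, 2, 4, 8 or 12 µM for 24 h (dose series) or 8 µM for 0, 12, 24, 36 h (time series). Harvested, PBS-washed, stained with Annexin V-FITC and PI in binding buffer 15 min at room temperature in the dark, analysed by flow cytometry; three independent experiments.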

The test system of assay [4] is A549. In words: Induction of apoptosis in human A549 cells assessed as early apoptotic cells at 4 uM after 24 hrs by Annexin-V/PI staining based flow cytometry analysis (reference value: 1.15%). The format is functional.
Assay [5] relates to A549. The assay can be described thus: Induction of apoptosis in human A549 cells assessed as viable cells at 12 uM after 24 hrs by Annexin-V/PI staining based flow cytometry analysis (reference value: 91.4%). The format is functional. To be noted: A549, 24 h, read-out: Activity. The method in brief: as §2
For assay [6], the system named is A549. In words: Induction of apoptosis in human A549 cells assessed as early apoptotic cells at 12 uM after 24 hrs by Annexin-V/PI staining based flow cytometry analysis (reference value: 1.15%). In kind it is functional.
Assay [7] deals with A549. In words: Induction of apoptosis in human A549 cells assessed as early apoptotic cells at 8 uM after 24 hrs by Annexin-V/PI staining based flow cytometry analysis (reference value: 2.02%). In kind it is functional.
The subject of assay [8] is A549. In words: Induction of apoptosis in human A549 cells assessed as necrotic cells after at 8 uM 36 hrs by Annexin-V/PI staining based flow cytometry analysis (reference value: 2.98%). In kind it is functional. The method in brief:
as §2

Assay [9] deals with A549. The assay can be described thus: Induction of apoptosis in human A549 cells assessed as reduction in caspase-3 expression at 2 to 8 uM after 24 hrs by Western blot analysis. In kind it is functional, cell-based. The method in brief: (§3)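 A549 cells in 6-well plates were lysed in RIPA buffer with protease inhibitors on ice for 30 min and cleared at 4 °C. Protein was quantified by BCA, run on SDS-PAGE and transferred to PVDF. Membranes were blocked with milk, probed with primary antibody (1:1000) overnight at 4 °C, then secondary antibody (1:3000-1:5000) 1 h at RT. Detection by ECL; band densitometry normalised to GAPDH (β-actin also used). Three independent experiments.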

Assay [10] deals with A549. The assay can be described thus: Induction of apoptosis in human A549 cells assessed as reduction in caspase-9 expression at 2 to 8 uM after 24 hrs by Western blot analysis. In kind it is functional, cell-based. The method in brief: as §3
Background: In western blotting, separated proteins are transferred to a membrane and probed.

For assay [11], the system named is A549. The assay can be described thus: Induction of apoptosis in human A549 cells assessed as increase in Bax expression at 2 to 8 uM after 24 hrs by Western blot analysis. In kind it is functional, cell-based. The method in brief: (§4)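 Western blot of A549 cells treated for 24 h. Lysates in RIPA buffer were run on SDS-PAGE and transferred to PVDF. Primary antibody at 1:1000 overnight at 4 °C, secondary antibody at 1:3000-1:5000 for 1 h, ECL detection. Densitometry was normalised to GAPDH; mean ± S.E.M. from three independent experiments.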

The test system of assay [12] is A549. In words: Induction of apoptosis in human A549 cells assessed as caspase-3 cleavage expression at 2 to 8 uM after 24 hrs by Western blot analysis. In kind it is functional, cell-based. The method in brief: as §4
Assay [13] concerns A549. The assay can be described thus: Induction of apoptosis in human A549 cells assessed as low mitochondrial membrane potential at 4 uM after 12 hrs by JC-1 staining-based flow cytometric analysis (reference value: 6.3%). The format is functional.
Assay [14] relates to A549. The assay can be described thus: Induction of apoptosis in human A549 cells assessed as high mitochondrial membrane potential at 4 uM after 12 hrs by JC-1 staining-based flow cytometric analysis (reference value: 90.6%). In kind it is functional. The method in brief: (§5)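 JC-1 staining of A549 cells treated for 12 h. CCCP-treated wells, 20 min at 37 °C, served as positive control. Collected cells were incubated with JC-1 solution at 37 °C for 30 min, washed, and analysed by flow cytometry for the fraction with high ΔΨm and for PI-positive cells. Results are mean ± S.E.M. of three replicates.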

Assay [15] has as its system A549. In words: Induction of apoptosis in human A549 cells assessed as high mitochondrial membrane potential at 8 uM after 12 hrs by JC-1 staining-based flow cytometric analysis (reference value: 90.6%). In kind it is functional. The method in brief:
as §5

The test system of assay [16] is A549. The assay can be described thus: Induction early apoptosis in human A549 cells assessed as increase in ROS generation after by flow cytometric analysis. The format is functional, cell-based. The method in brief: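 Intracellular ROS measured in A549 cells seeded to about 75% confluence. After treatment, cells were stained with ROS detection solution at 37 °C for 20 min, washed three times in serum-free medium, and analysed by flow cytometry.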

Assay [17] concerns A549. The assay can be described thus: Cell cycle arrest in human A549 cells assessed as accumulation at S phase at 4 uM after 24 hrs by RNAse A/ PI staining based flow cytometric analysis (reference value: 17.23%). In kind it is functional. The method in brief: (§6)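 A549 cells at 5.0×10^4 per well were grown 12 h at 37 °C. Treatment was 0, 2, 4 or 8 µM for 24 h, or 8 µM for 0, 12, 24 or 36 h. Cells were fixed in 70% ethanol at −20 °C for at least 12 h, then stained in PBS with 0.1 mg/mL RNase A and 5 µg/mL PI. At least 10,000 events per sample were collected by flow cytometry to give G0/G1, S and G2/M percentages.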

For another assay, the target named is Tubulin (Homo sapiens) (UniProt P68371+Q9H4B7+P0DPH7+P68366+Q13509+Q71U36+P04350+Q3ZCM7+P07437+P68363+Q9BQE3+Q6PEY2+Q13885+Q9BVA1+Q9BUF5). In words: Inhibition of microtubule polymerization in human A549 cells assessed as polymerized tubulin expression at 8 uM after 24 hrs by immuno blot analysis (reference value: 0.85). The format is cell-based. The method in brief:
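Cells were lysed in hypotonic buffer 5 min at 37 °C and centrifuged 10000 rpm, 10 min, 25 °C. Soluble (supernatant) and polymerised (pellet) tubulin fractions were resolved by SDS-PAGE in equal amounts and immunoblotted for β-tubulin.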

The test system of assay [18] is A549. In words: Cell cycle arrest in human A549 cells assessed as accumulation at G1 phase at 8 uM after 12 hrs by RNAse A/ PI staining based flow cytometric analysis (reference value: 67.69%). The format is functional. The method in brief:
as §6

Regarding `CC(C)=CC[C@@H](OC(=O)/C=C\C(=O)c1ccc(F)cc1)C1=CC(=O)c2c(O)ccc(O)c2C1=O`, the IC50 with MCF7 worked out at 8.9 µM; with NCI-H460, 5.61 µM; in assay [1], 0.0227 µM. Further, the Activity is 9.45% in the assay on A549 [2]; 17.6% with A549 [4]; 42.6% with A549 [6]; 31.7% in the assay on A549 [7]; 3% in the assay with A549 [8]; 27.9% in the assay on A549 [13]. The Activity in the assay on A549 [14] was 67.8%; in the assay on A549 [15], 55.8%; in the assay on A549 [16], “Dose-dependent effect”; in the assay on A549 [17] it was 19.8%; in the assay with A549 [18], 55.88%. Besides, the viability at 4 µM with A549 [3] was found to be 71.7%. For the same compound, the viability at 12 µM in the assay on A549 [5] came to 15.1%. Moreover, the result in the assay on A549 [9], in the assay with A549 [10], with A549 [11] and in the assay on A549 [12] was Active. The fold change (FC) at Tubulin (Homo sapiens) was found to be 0.69.

A word on the IC50: it is the concentration that inhibits the measured activity by half.
